Experimental data: the EternaBench riboswitch data

Test system: MS2 coat protein
Assay: apparent Kd, MS2 coat protein; higher = weaker binding; RNA-MaP array; FMN 200 µM where present
Summary of the method: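 The apparent Kd comes from binding curves fitted cluster by cluster, filtered, and summarised as a median. Those curves followed SNAP-549-labelled MS2 coat protein from 0.7 or 1.5 nM, doubling to 3 µM, on Illumina sequencing-chip clusters where stalled E. coli RNA polymerase had transcribed the designs, without and then with constant ligand. The buffer was 100 mM Tris-HCl pH 7.5, 80 mM KCl, 4 mM MgCl2, BSA, DTT, yeast tRNA and Tween-20, and green signal was normalised to red-channel RNA signal and control-cluster median Fmax.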

[1] = designed as: ON switch for flavin mononucleotide, no ligand
[2] = ligand present: flavin mononucleotide, designed as: ON switch for flavin mononucleotide
[3] = designed as: OFF switch for flavin mononucleotide, no ligand
[4] = ligand present: flavin mononucleotide, designed as: OFF switch for flavin mononucleotide

| Sequence | apparent Kd [1] [nM] | apparent Kd [2] [nM] | apparent Kd [3] [nM] | apparent Kd [4] [nM] |
| --- | --- | --- | --- | --- |
| GUUGCUAUCGGAGGAUAUUCAUACCGGAAACGGACAUGAGGAUCACCCAUGUCGCGAAAGCGUUGGGAGAAGGCCGAUAGCAAC | 248 | 21.4 |  |  |
| GUUGCUAUCGGAGGAUAUUCAUACCGGAAACGGACAUGAGGAUCACCCAUGUGCGGAAACGCUUGGGAGAAGGCCGAUAGCAAC | 210 | 22.1 |  |  |
| GUUGGUGUAGAAGGAUAUUGGUGAUGCGUCUUGUACAUGAGGAUCACCCAUGUCACUCUGCACGCCGAGAAGGUCUGCAAAUGG | 70 | 48.1 |  |  |
| GUUUAGUGAGGAUAUGCGGCAUCGAUCGAGCGCGGUCGGCUACAGAAGGCACAUGAGGAUCACCCAUGUUUCUC |  |  | 41 | 278 |
| GUUUAGUGAGGAUAUGUGGCGUGGAUCGAGCGCGGUCUGCUACAGAAGGCACAUGAGGAUCACCCAUGUUUCUC |  |  | 166 | 329 |
| GUUUAGUGAGGAUAUGUGGCUUCGAUCGUGAGAUCGAGGCUACAGAAGGCACAUGAGGAUCACCCAUGUUCCUG |  |  | 16 | 64.3 |
| GUUUAGUGAGGAUAUGUGGCUUCGAUCGUGCGCGGUCGGCUACAGAAGGCACAUGAGGAUCACCCAUGUUCCUC |  |  | 37.1 | 506 |
| GUUUAGUGAGGAUAUGUGGCUUCGAUCGUGCGCGUUCGGCUACAGAAGGCACAUGAGGAUCACCCAUGUUCCUC |  |  | 445 | 704 |
| GUUUCACAUGAGGAUCACCCAUGUGAGGAUAUCUAUUUGUUAACCGUAGUUAAUAGAUAGAGAAGGCGCGUGAU |  |  | 69 | 74.5 |
| GUUUCGUGAGGAUAUGUGGCUUCGAUCGUGCGAAAGAGGCUACAGAAGGCACAUGAGGAUCACCCAUGUUCCUC |  |  | 38.2 | 536 |
| GUUUCGUGAGGAUAUGUGGCUUCGAUCGUGCGAACGAGGCUACAGAAGGCACAUGAGGAUCACCCAUGUUCCUC |  |  | 37.4 | 481 |
| GUUUGGGCAGGAUAUACAUGAGGAUCACCCAUGUGUUUUUUGUGUGUUUUGUUAUCGUGUAGAAGGGUUCGGGC |  |  | 68.5 | 147 |
| UAAAAGACUAGCAAAUAAGUUCCACAUGAGGAUCACCCAUGUCAGGAUAUGAGCAGCAAAGCUGCUCAGAAGGGAUAGCUAGUC |  |  | 6.45 | 6.39 |
| UAAAAUCAUGUAGGAUAUGCGUGGCGAAGCUAUGCAGAAGGACAUGAGGAUCACCCAUGUCUUAGCUAGCGUACUAGCUUAAAG |  |  | 12.9 | 49.7 |
| UAAAAUUUACGAGGAUAUCCAAAGGUAGACAUAGGAGAAGGCGUACAUGAGGAUCACCCAUGUACCAAUAAAUGGGUUUCUCAA |  |  | 20.8 | 57.8 |
| UAAACACCCUCAUGUACCUGAGGACAUGAGGAUCACCCAUGUGAGGAUAUAGCCAUUAAAUCUAACUAGAAGGUAUAGGAAAUC |  |  | 772 | 612 |
| UAAACAUGAGGAUCACCCAUGUAAAGAUCGGUAGUAGAGAGUGAGGAUAUACUAAAAUUUAUAGAGUAGAAGGCACUGGGUUCU | 38.4 | 28.6 |  |  |
| UAAACAUGAGGAUCACCCAUGUAAAGAUCGGUAGUAGAGAGUGAGGAUAUACUAAAUUUAAUGGAGUAGAAGGCACUGGGUUCU | 44.8 | 30.9 |  |  |
| UAAACGUUCUAGAAGGUGCUUUUGUUAAACAAGCAAGGAUAUAGACAUGAGGAUCACCCAUGUCUUUGUGACAUCGACAUACUU |  |  | 8.44 | 11.2 |
| UAAAUACAUGAGGAUCACCCAUGUCAAAAGACAUGAGGAUAUGUACAGACUUCGGUCUGUACAGAAGGCAUGAAAA | 680 | 55.4 |  |  |
| UAAAUGUGAGGAUAUCAGGUGUGCUAGAAUACUGGUACAUCUGAGAAGGCACAUGAGGAUCACCCAUGUUCCUU |  |  | 16.4 | 41 |

| Sequence | apparent Kd [1] [nM] | apparent Kd [2] [nM] | apparent Kd [3] [nM] | apparent Kd [4] [nM] |
| --- | --- | --- | --- | --- |
| UAAAUGUGAGGAUAUUCGAAUAACUCGGAGACGAGUUGUUCGGAGAAGGCACAUGAGGAUCACCCAUGUUCCUU |  |  | 22.5 | 216 |
| UAAAUGUGAGGAUAUUCGUAGUACACGGAGACGUGUAUUACGGAGAAGGCACAUGAGGAUCACCCAUGUUCCUU |  |  | 22.2 | 166 |
| UAAAUUUUAUGAUAUUAUGACAUUAGAAGGCUGUACAUGUUGAUACAUGAGGAUCACCCAUGUAUAGAGGAUAUAGACAAUUUU |  |  | 31 | 65.1 |
| UAACAGUUAGGAUAUACCAGGGUAUCCUCGCGGCGCCGAAAACAUGAGGAUCACCCAUGUAGAAGGAACCGUUU |  |  | 65 | 19.6 |
| UAACAUACAAAUAUACAUGAGGAUCACCCAUGUUUGUUGGGAAGAAGGGUAACUAUAUUACAUAUACAGGAUAUUUAACAUACU | 15.1 | 11.7 |  |  |
| UAAGAGCGAGGAUAUACGUCGCUGGUCCGGAUGGACGCAUGACAUGAGGAUCACCCAUGUAGAAGGCGCAAAAC |  |  | 22.9 | 73.3 |
| UAAGCGCAGGAGAAGGGCACUGGACGCUCGCUACAUGAGGAUCACCCAUGUGCAGGAUAUCCGGCGCCACCCGCAAACUCGGUG |  |  | 15.8 | 72.1 |
| UAAGUUUAGGUAGGAUAUACUUUCAAUUUCUCUUUCCUUACAUGAGGAUCACCCAUGUUUACAUUGUAGAAGGACCACUAUGUU |  |  | 31.8 | 26.8 |
| UAAUAAUUAAGAGGAUAUAUACAACAUGAGGAUCACCCAUGUACCCAUGUAGUAGAAGGCUUAUUUUUAUUUAAUAAUAUAAUU | 122 | 40.1 |  |  |
| UAAUCUCAGAUAGGAUAUAUAGGAUAACUUAAGACCGAACAUGAGGAUCACCCAUGUGAUUAUUCGUAGAAGGAUCAAUGACCC | 119 | 119 |  |  |
| UAAUGUAUAUAGGAUAUCUAGCUGGAUACAGCUAGAGAAGGAUGUACAUGAGGAUCACCCAUGUAAAUCGAUCA |  |  | 23.2 | 55.7 |
| UAAUUAUUUGUGGUAAUACACUAUGAGGAUAUCAAGGAAUAUAACAUGAGGAUCACCCAUGUGAAUGAGAAGGCAUUAUUUAUA | 14.9 | 9.81 |  |  |
| UAAUUUUGUCAAGGAUAUGUAAUAUAGAUUUGAAAACAUGAGGAUCACCCAUGUAUAUGGUGGGAACAGAAGGUGAAUGGAGAA |  |  | 252 | 242 |
| UACAUAAAUGAAGGAUAUCGAUAUCCAACAUGAGGAUCACCCAUGUUGAGGAUCACCCAUGUAAAUGAGAAGGUUAACAUAACU | 70.5 | 73.5 |  |  |
| UACAUGAGGAUCACCCAUGUUAACAUGGUGUUGUUAUAUCUGAGAAGGGUAAUAUUACAUUAAGUACAGGAUAUCAUUGAUGUU |  |  | 208 | 46.3 |
| UACCUGAGGCAAAGCUUUAGGUAUACAUGAGGAUCACCCAUGUAGGAUAUGGUAGGCUUUGCUUACCAGAAGGACAUGUUAAUA |  |  | 17.3 | 56.3 |
| UACGGGUCAGGAUAUGCGAGAGAGUGGGAAAUAGGAAGGUAGCAGAAGGGACAUGAGGAUCACCCAUGUGAGGC |  |  | 24.3 | 29.5 |
| UACUAAAAGGAGGAUAUCGUAUCGGAGACGAUACGAGAAGGCUUAACAUGAGGAUCACCCAUGUUCUUCAAUAU |  |  | 15.8 | 18.2 |
| UACUUGUUAGGAUAUCUUACAUUUGCAUCAUAGCAACCAUUGGAGAAGGGACAUGAGGAUCACCCAUGUUUGGU |  |  | 42.3 | 43.8 |
| UAGAAGUCAGGAUAUCCAUGGCGGCACUUGCGUGGUGGCGUGGAGAAGGGACAUGAGGAUCACCCAUGUAAAGG |  |  | 148 | 174 |
| UAGAGUCUUGAGGAUAUUGGUACGUACCGGUCCCAAGAAGGCGAGACAUGAGGAUCACCCAUGUGACCGUGAGC |  |  | 31.9 | 47.8 |
